{"source": "paper PMC9701462", "about": "(Hepatology Communications, 2022)", "format_in_all_cases": "in vivo, human", "key": {"[1]": {"tested_on": "subjects with presumed F2/F3 NASH", "assay": "Phase 2a safety and tolerability", "settings": "28 days", "summary_of_the_method": "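Single-blind (subjects only), 2:1 randomized, placebo-controlled, at 10 US sites. Dosing was oral, once daily in the morning, fasted, for 28 days, as 75-mg soft-gelatin capsules. AEs, SAEs, labs (chemistry, hematology, coagulation, urinalysis), ECG, vitals and physical exams were recorded at screening, at Day 1 pre-dose baseline, then weekly for 4 weeks. Results are given as counts and percentages of the safety set per group.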"}, "[2]": {"assay": "Whole-blood pharmacokinetics", "settings": "subjects with F2/F3 NASH, derived from CL/F and Vc/F estimates", "summary_of_the_method": "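Whole-blood samples were taken on Day 1 and Day 28 of once-daily oral dosing and assayed for parent drug and primary metabolites. Population PK used nonlinear mixed-effects modeling with first-order conditional estimation with interaction. Model choice used −2LL, AIC/BIC, %RSE and residual/VPC diagnostics; predictions ran to 816 h. CIs came from jackknife bootstrap (500 runs). Half-life was derived from CL/F and Vc/F estimates.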"}, "[3]": {"tested_on": "subjects with presumed F2/F3 NASH", "assay": "Serum liver enzymes ALT and AST, Phase 2a exploratory efficacy", "settings": "for ALT, Mean: serum", "summary_of_the_method": "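Serum ALT and AST are exploratory efficacy endpoints, taken as absolute and percent change from baseline. Sampling was at Day 1 before dosing, during 28 days of once-daily fasted oral dosing, and after a 14-day off-drug observation period. Analysis used repeated-measures ANOVA/ANCOVA with Bonferroni correction, or Friedman/Savage nonparametric ANOVA when data were non-normal or sparse.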"}, "[4]": {"tested_on": "subjects with presumed F2/F3 NASH", "assay": "Collagen biomarkers", "settings": "for Pro-C3, Mean: plasma", "summary_of_the_method": "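Adults with presumed F2/F3 NASH were randomized 2:1 to oral active or matching placebo, given as 75-mg soft-gelatin capsules once daily in the morning, fasted, for 28 days. Collagen turnover markers were sampled at baseline (Day 1, pre-dose), after 28 days of dosing, and at end of study after a 14-day observation period. Values are summarized as mean, SD, median and range.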"}, "[5]": {"settings": "75 mg QD oral x 28 days, Day 1 (baseline, before dosing), N = 15"}, "[6]": {"settings": "75 mg QD oral x 28 days, Day 14, N = 15"}, "[7]": {"settings": "75 mg QD oral x 28 days, Day 28, N = 15"}, "[8]": {"settings": "75 mg QD oral x 28 days, Day 42 (after 14-day observation period), N = 15"}, "[9]": {"settings": "225 mg QD oral x 28 days, Day 1 (baseline, before dosing), N = 16"}, "[10]": {"settings": "225 mg QD oral x 28 days, Day 14, N = 16"}, "[11]": {"settings": "225 mg QD oral x 28 days, Day 28, N = 16"}, "[12]": {"settings": "225 mg QD oral x 28 days, Day 42 (after 14-day observation period), N = 16"}, "[13]": {"settings": "75 mg QD oral x 28 days, Day 1 (baseline, before dosing), N = 14"}, "[14]": {"settings": "75 mg QD oral x 28 days, Day 14, N = 14"}, "[15]": {"settings": "75 mg QD oral x 28 days, Day 28, N = 14"}, "[16]": {"settings": "75 mg QD oral x 28 days, Day 42 (after 14-day observation period), N = 14"}, "[17]": {"settings": "225 mg QD oral x 28 days, Day 1 (baseline, before dosing), N = 15"}, "[18]": {"settings": "225 mg QD oral x 28 days, Day 14, N = 15"}, "[19]": {"settings": "225 mg QD oral x 28 days, Day 28, N = 15"}}, "data": [{"substance": "Rencofilstat [RCF]", "values": [{"measurement": "Subjects with any TEAE", "setting": "[1]; 75 mg QD oral, N = 15", "value": "5 (33.3%) n (%)"}, {"measurement": "TEAE: Back pain", "setting": "[1]; 75 mg QD oral, N = 15", "value": "0 (0%) n (%)"}, {"measurement": "TEAE: Constipation", "setting": "[1]; 75 mg QD oral, N = 15", "value": "1 (6.7%) n (%)"}, {"measurement": "TEAE: Diarrhea", "setting": "[1]; 75 mg QD oral, N = 15", "value": "0 (0%) n (%)"}, {"measurement": "TEAE: Dizziness", "setting": "[1]; 75 mg QD oral, N = 15", "value": "0 (0%) n (%)"}, {"measurement": "TEAE: Gastrointestinal disorders", "setting": "[1]; 75 mg QD oral, N = 15", "value": "1 (6.7%) n (%)"}, {"measurement": "TEAE: Headache", "setting": "[1]; 75 mg QD oral, N = 15", "value": "0 (0%) n (%)"}, {"measurement": "TEAE: Musculoskeletal disorders", "setting": "[1]; 75 mg QD oral, N = 15", "value": "2 (13.3%) n (%)"}, {"measurement": "TEAE: Nervous system disorders", "setting": "[1]; 75 mg QD oral, N = 15", "value": "1 (6.7%) n (%)"}, {"measurement": "deaths or treatment-emergent SAEs (TESAEs)", "setting": "[1]; 75 mg and 225 mg QD oral", "value": "No deaths or TESAEs"}, {"measurement": "safety signals", "setting": "[1]; 75 mg and 225 mg QD oral", "value": "No safety signals were identified"}, {"measurement": "Subjects with any TEAE", "setting": "[1]; 225 mg QD oral, N = 17", "value": "10 (58.8%) n (%)"}, {"measurement": "TEAE: Back pain", "setting": "[1]; 225 mg QD oral, N = 17", "value": "1 (5.9%) n (%)"}, {"measurement": "TEAE: Constipation", "setting": "[1]; 225 mg QD oral, N = 17", "value": "2 (11.8%) n (%)"}, {"measurement": "TEAE: Diarrhea", "setting": "[1]; 225 mg QD oral, N = 17", "value": "2 (11.8%) n (%)"}, {"measurement": "TEAE: Dizziness", "setting": "[1]; 225 mg QD oral, N = 17", "value": "1 (5.9%) n (%)"}, {"measurement": "TEAE: Gastrointestinal disorders", "setting": "[1]; 225 mg QD oral, N = 17", "value": "5 (29.4%) n (%)"}, {"measurement": "TEAE: Headache", "setting": "[1]; 225 mg QD oral, N = 17", "value": "1 (5.9%) n (%)"}, {"measurement": "TEAE: Musculoskeletal disorders", "setting": "[1]; 225 mg QD oral, N = 17", "value": "2 (11.8%) n (%)"}, {"measurement": "TEAE: Nervous system disorders", "setting": "[1]; 225 mg QD oral, N = 17", "value": "2 (11.8%) n (%)"}, {"measurement": "effective half-life of elimination (T1/2)", "setting": "[2]", "value": "33.7 ± 11.1", "unit": "h"}, {"measurement": "AST, Mean", "setting": "[3]; [5]", "value": 49.47, "unit": "IU/L"}, {"measurement": "ALT, Mean", "setting": "[3]; [5]", "value": 60.53, "unit": "IU/L"}, {"measurement": "AST, Mean", "setting": "[3]; [6]", "value": 39.42, "unit": "IU/L"}, {"measurement": "ALT, Mean", "setting": "[3]; [6]", "value": 47.00, "unit": "IU/L"}, {"measurement": "AST, Mean", "setting": "[3]; [7]", "value": 35.08, "unit": "IU/L"}, {"measurement": "ALT, Mean", "setting": "[3]; [7]", "value": 42.50, "unit": "IU/L"}, {"measurement": "AST, Mean", "setting": "[3]; [8]", "value": 41.45, "unit": "IU/L"}, {"measurement": "ALT, Mean", "setting": "[3]; [8]", "value": 50.00, "unit": "IU/L"}, {"measurement": "AST, Mean", "setting": "[3]; [9]", "value": 31.94, "unit": "IU/L"}, {"measurement": "ALT, Mean", "setting": "[3]; [9]", "value": 36.06, "unit": "IU/L"}, {"measurement": "AST, Mean", "setting": "[3]; [10]", "value": 32.82, "unit": "IU/L"}, {"measurement": "ALT, Mean", "setting": "[3]; [10]", "value": 31.59, "unit": "IU/L"}, {"measurement": "AST, Mean", "setting": "[3]; [11]", "value": 32.38, "unit": "IU/L"}, {"measurement": "ALT, Mean", "setting": "[3]; [11]", "value": 30.56, "unit": "IU/L"}, {"measurement": "AST, Mean", "setting": "[3]; [12]", "value": 31.38, "unit": "IU/L"}, {"measurement": "C1M, Mean", "setting": "[4]; [13]", "value": 90185.71, "unit": "pg/mL"}, {"measurement": "C6M, Mean", "setting": "[4]; [13]", "value": 25142.86, "unit": "pg/mL"}, {"measurement": "PRO-C8, Mean", "setting": "[4]; [5]", "value": 4985.33, "unit": "pg/mL"}, {"measurement": "Pro-C3, Mean", "setting": "[4]; [13]", "value": 23792.86, "unit": "pg/mL"}, {"measurement": "C1M, Mean", "setting": "[4]; [14]", "value": 80125.00, "unit": "pg/mL"}, {"measurement": "C6M, Mean", "setting": "[4]; [14]", "value": 25825.00, "unit": "pg/mL"}, {"measurement": "PRO-C8, Mean", "setting": "[4]; [6]", "value": 4693.33, "unit": "pg/mL"}, {"measurement": "Pro-C3, Mean", "setting": "[4]; [14]", "value": 22916.67, "unit": "pg/mL"}, {"measurement": "C1M, Mean", "setting": "[4]; [15]", "value": 70490.91, "unit": "pg/mL"}, {"measurement": "C6M, Mean", "setting": "[4]; [15]", "value": 23354.55, "unit": "pg/mL"}, {"measurement": "PRO-C8, Mean", "setting": "[4]; [7]", "value": 4683.33, "unit": "pg/mL"}, {"measurement": "Pro-C3, Mean", "setting": "[4]; [15]", "value": 22933.33, "unit": "pg/mL"}, {"measurement": "C1M, Mean", "setting": "[4]; [16]", "value": 65309.09, "unit": "pg/mL"}, {"measurement": "C6M, Mean", "setting": "[4]; [16]", "value": 23783.33, "unit": "pg/mL"}, {"measurement": "PRO-C8, Mean", "setting": "[4]; [8]", "value": 4923.33, "unit": "pg/mL"}, {"measurement": "PRO-C8, Mean", "setting": "[4]; [17]", "value": 4693.33, "unit": "pg/mL"}, {"measurement": "C1M, Mean", "setting": "[4]; [9]", "value": 70262.50, "unit": "pg/mL"}, {"measurement": "C6M, Mean", "setting": "[4]; [9]", "value": 31406.25, "unit": "pg/mL"}, {"measurement": "Pro-C3, Mean", "setting": "[4]; [17]", "value": 24413.33, "unit": "pg/mL"}, {"measurement": "PRO-C8, Mean", "setting": "[4]; [18]", "value": 4138.13, "unit": "pg/mL"}, {"measurement": "C1M, Mean", "setting": "[4]; [10]", "value": 55843.75, "unit": "pg/mL"}, {"measurement": "C6M, Mean", "setting": "[4]; [10]", "value": 29168.75, "unit": "pg/mL"}, {"measurement": "Pro-C3, Mean", "setting": "[4]; [18]", "value": 22418.75, "unit": "pg/mL"}, {"measurement": "PRO-C8, Mean", "setting": "[4]; [19]", "value": 4416.88, "unit": "pg/mL"}, {"measurement": "C1M, Mean", "setting": "[4]; [11]", "value": 62100.00, "unit": "pg/mL"}, {"measurement": "C6M, Mean", "setting": "[4]; [11]", "value": 31362.5, "unit": "pg/mL"}, {"measurement": "Pro-C3, Mean", "setting": "[4]; [19]", "value": 24043.75, "unit": "pg/mL"}, {"measurement": "PRO-C8, Mean", "setting": "[4]; 225 mg QD oral x 28 days, Day 42 (after 14-day observation period), N = 15", "value": 4712.94, "unit": "pg/mL"}, {"measurement": "C1M, Mean", "setting": "[4]; [12]", "value": 69850.00, "unit": "pg/mL"}, {"measurement": "C6M, Mean", "setting": "[4]; [12]", "value": 33168.75, "unit": "pg/mL"}]}]}
